Source: ChEMBL document CHEMBL2331506, “Design, synthesis, antiviral and cytostatic evaluation of novel isoxazolidine nucleotide analogues with a carbamoyl linker” (Bioorg Med Chem, 2013)
The source made the active and inactive calls. How the calls were made is not given here.

How the values were obtained:
MDCK = assay: Cytotoxicity against dog MDCK cells assessed as alteration of cell morphology up to 100 uM by microscopic analysis; format: cell-based, Canis lupus familiaris
Method in brief: (§1)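 Uninfected host-cell cultures were exposed to compound and examined by microscopy. Cytotoxicity was expressed as the minimum cytotoxic concentration (MCC) causing a microscopically detectable alteration of normal cell morphology.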

[1] = Cytotoxicity against cat CRFK cells assessed as alteration of cell morphology up to 100 uM by microscopic analysis; format: cell-based, Felis catus; method in brief: as §1
Vero = assay: Cytotoxicity against african green monkey Vero cells assessed as alteration of cell morphology up to 100 uM by microscopic analysis; format: cell-based; settings: chlorocebus sabaeus; method in brief: as §1
HeLa = assay: Cytotoxicity against human HeLa cells assessed as alteration of cell morphology up to 100 uM by microscopic analysis; format: cell-based; method in brief: as §1
HEL = assay: Cytotoxicity against human HEL cells assessed as alteration of cell morphology up to 100 uM by microscopic analysis; format: cell-based; method in brief: as §1
[2] = tested on: Human immunodeficiency virus 2; assay: Antiviral activity against Human immunodeficiency virus 2 ROD infected in human CEM cells assessed as reduction of virus-induced giant cell formation at 250 uM after 4 to 5 days; format: functional, organism-based; settings: CCRF-CEM
Method in brief: (§2)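 CEM cells at 3 × 10^5 cells/mL were infected with HIV at 100 CCID50 per mL in the presence of compound dilutions. They were held 4–5 days at 37 °C in humidified CO2. Syncytium (giant cell) formation was scored microscopically, and EC50 was taken as the concentration inhibiting giant cell formation by 50%.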

[3] = tested on: Human immunodeficiency virus 1; assay: Antiviral activity against Human immunodeficiency virus 1 3B infected in human CEM cells assessed as reduction of virus-induced giant cell formation at 250 uM after 4 to 5 days; format: functional, organism-based; settings: CCRF-CEM; method in brief: as §2
Feline coronavirus = assay: Antiviral activity against Feline coronavirus infected in cat CRFK cells assessed as reduction of virus-induced cytopathogenicity at 250 uM; format: functional, organism-based
Felid alphaherpesvirus 1 = assay: Antiviral activity against Feline herpes virus infected in cat CRFK cells assessed as reduction of virus-induced cytopathogenicity at 250 uM; format: functional, organism-based
Influenza B virus = assay: Antiviral activity against Influenza B virus infected in dog MDCK cells assessed as reduction of virus-induced cytopathogenicity at 250 uM; format: functional, organism-based
Method in brief: (§3)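 Confluent cell monolayers were infected with 100 CCID50 of virus while exposed to varying compound concentrations. Cytopathicity was scored once it was complete in untreated infected controls. EC50 was taken as the concentration that reduced virus-induced cytopathogenicity by 50%.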

Influenza A virus [4] = assay: Antiviral activity against Influenza A virus H3N2 infected in dog MDCK cells assessed as reduction of virus-induced cytopathogenicity at 250 uM; format: functional, organism-based; method in brief: as §3
Influenza A virus [5] = assay: Antiviral activity against Influenza A virus H1N1 infected in dog MDCK cells assessed as reduction of virus-induced cytopathogenicity at 250 uM; format: functional, organism-based; method in brief: as §3
Punta Toro virus = assay: Antiviral activity against Punta Toro virus infected in african green monkey Vero cells assessed as reduction of virus-induced cytopathogenicity at 250 uM; format: functional, organism-based
Method in brief: (§4)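 Confluent monolayers (HEL fibroblasts, Vero, or HeLa cells as listed) were infected with 100 CCID50 of virus in the presence of varying compound concentrations. Virus-induced cytopathicity or plaque formation was scored once cytopathicity was complete in untreated infected controls. EC50 was taken as the concentration reducing cytopathogenicity or plaque formation by 50%.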

Sindbis virus = assay: Antiviral activity against Sindbis virus infected in african green monkey Vero cells assessed as reduction of virus-induced cytopathogenicity at 250 uM; format: functional, organism-based; method in brief: as §4
Coxsackievirus B4 = assay: Antiviral activity against Coxsackievirus B4 infected in african green monkey Vero cells assessed as reduction of virus-induced cytopathogenicity at 250 uM; format: functional, organism-based; method in brief: as §4
[6] = tested on: Mammalian orthoreovirus 1; assay: Antiviral activity against Reovirus 1 infected in african green monkey Vero cells assessed as reduction of virus-induced cytopathogenicity at 250 uM; format: functional, organism-based; method in brief: as §4
Human respirovirus 3 = assay: Antiviral activity against Parainfluenza virus 3 infected in african green monkey Vero cells assessed as reduction of virus-induced cytopathogenicity at 250 uM; format: functional, organism-based; method in brief: as §4
[7] = tested on: Respiratory syncytial virus; assay: Antiviral activity against Respiratory syncytial virus long infected in human HeLa cells assessed as reduction of virus-induced cytopathogenicity at 250 uM; format: functional, organism-based; method in brief: as §4
[8] = tested on: Vesicular stomatitis virus; assay: Antiviral activity against Vesicular stomatitis virus infected in human HeLa cells assessed as reduction of virus-induced cytopathogenicity at 250 uM; format: functional, organism-based; method in brief: as §3
Human alphaherpesvirus 1 [9] = assay: Antiviral activity against thymidine kinase-deficient, ACV-resistant Herpes simplex virus 1 KOS infected in human HEL cells assessed as reduction of virus-induced cytopathogenicity at 250 uM; format: functional, organism-based; method in brief: as §3
[10] = tested on: Vesicular stomatitis virus; assay: Antiviral activity against Vesicular stomatitis virus infected in human HEL cells assessed as reduction of virus-induced cytopathogenicity at 250 uM; format: functional, organism-based; method in brief: as §3
Human alphaherpesvirus 2 = assay: Antiviral activity against Herpes simplex virus 2 G infected in human HEL cells assessed as reduction of virus-induced cytopathogenicity at 250 uM; format: functional, organism-based; settings: strain G; method in brief: as §4
Human alphaherpesvirus 1 [11] = assay: Antiviral activity against Herpes simplex virus 1 KOS infected in human HEL cells assessed as reduction of virus-induced cytopathogenicity at 250 uM; format: functional, organism-based; method in brief: as §4

Structure (SMILES) | Activity (MDCK) | Activity [1] | Activity (Vero) | Activity (HeLa) | Activity (HEL) | inhibition [2] | inhibition [3] | inhibition (Feline coronavirus) | inhibition (Felid alphaherpesvirus 1) | inhibition (Influenza B virus) | inhibition (Influenza A virus [4]) | inhibition (Influenza A virus [5]) | inhibition (Punta Toro virus) | inhibition (Sindbis virus) | inhibition (Coxsackievirus B4) | inhibition [6] | inhibition (Human respirovirus 3) | inhibition [7] | inhibition [8] | inhibition (Human alphaherpesvirus 1 [9]) | also measured
CCOP(=O)(OCC)[C@H]1C[C@H](C(=O)Nc2cccc(C#N)c2)ON1C (racemic) | Non-toxic | Non-toxic | Non-toxic | Non-toxic | Non-toxic | inactive | inactive | inactive | inactive | inactive | inactive | inactive | inactive | inactive | inactive | inactive | inactive | inactive | inactive | inactive | inhibition [10]: inactive; inhibition (Human alphaherpesvirus 2): inactive; inhibition (Human alphaherpesvirus 1 [11]): inactive
CCOP(=O)(OCC)[C@@H]1C[C@H](C(=O)Nc2ccc(F)cc2)ON1C (mixture of isomers) | Non-toxic | Non-toxic | Non-toxic | Non-toxic | Non-toxic | inactive | inactive | inactive | inactive | inactive | inactive | inactive | inactive | inactive | inactive | inactive | inactive | inactive | inactive | inactive | inhibition [10]: inactive; inhibition (Human alphaherpesvirus 2): inactive; inhibition (Human alphaherpesvirus 1 [11]): inactive
CCOP(=O)(OCC)[C@@H]1C[C@H](C(=O)Nc2ccccc2Br)ON1C (mixture of isomers) | Non-toxic | Non-toxic | Non-toxic | Non-toxic | Non-toxic | inactive | inactive | inactive | inactive | inactive | inactive | inactive | inactive | inactive | inactive | inactive | inactive | inactive | inactive | inactive | inhibition [10]: inactive; inhibition (Human alphaherpesvirus 2): inactive; inhibition (Human alphaherpesvirus 1 [11]): inactive
CCOP(=O)(OCC)[C@H]1C[C@H](C(=O)Nc2ccc(C#N)cc2)ON1C (racemic) | Non-toxic | Non-toxic | Non-toxic | Non-toxic | Non-toxic | inactive | inactive | inactive | inactive | inactive | inactive | inactive | inactive | inactive | inactive | inactive | inactive | inactive | inactive | inactive | inhibition [10]: inactive; inhibition (Human alphaherpesvirus 2): inactive; inhibition (Human alphaherpesvirus 1 [11]): inactive
CCOP(=O)(OCC)[C@@H]1C[C@H](C(=O)Nc2ccccc2Cl)ON1C (mixture of isomers) | Non-toxic | Non-toxic | Non-toxic | Non-toxic | Non-toxic | inactive | inactive | inactive | inactive | inactive | inactive | inactive | inactive | inactive | inactive | inactive | inactive | inactive | inactive | inactive | inhibition [10]: inactive; inhibition (Human alphaherpesvirus 2): inactive; inhibition (Human alphaherpesvirus 1 [11]): inactive
CCOP(=O)(OCC)[C@H]1C[C@H](C(=O)Nc2cccc(C(C)=O)c2)ON1C (mixture of isomers) | Non-toxic | Non-toxic | Non-toxic | Non-toxic | Non-toxic | inactive | inactive | inactive | inactive | inactive | inactive | inactive | inactive | inactive | inactive | inactive | inactive | inactive | inactive | inactive | inhibition [10]: inactive; inhibition (Human alphaherpesvirus 2): inactive; inhibition (Human alphaherpesvirus 1 [11]): inactive
CCOc1ccc(NC(=O)[C@H]2C[C@H](P(=O)(OCC)OCC)N(C)O2)cc1 (mixture of isomers) | Non-toxic | Non-toxic | Non-toxic | Non-toxic | Non-toxic | inactive | inactive | inactive | inactive | inactive | inactive | inactive | inactive | inactive | inactive | inactive | inactive | inactive | inactive | inactive | inhibition [10]: inactive; inhibition (Human alphaherpesvirus 2): inactive; inhibition (Human alphaherpesvirus 1 [11]): inactive
CCOP(=O)(OCC)[C@@H]1C[C@H](C(=O)Nc2cccc(Br)c2)ON1C (mixture of isomers) | Non-toxic | Non-toxic | Non-toxic | Non-toxic | Non-toxic | inactive | inactive | inactive | inactive | inactive | inactive | inactive | inactive | inactive | inactive | inactive | inactive | inactive | inactive | inactive | inhibition [10]: inactive; inhibition (Human alphaherpesvirus 2): inactive; inhibition (Human alphaherpesvirus 1 [11]): inactive
